Data as given in ChEMBL document CHEMBL1154675, “Identification of death-associated protein kinases inhibitors using structure-based virtual screening” (J Med Chem, 2009).
Each block holds one compound with its values, some of them ahead of it. Active and inactive are the calls of the source. No cut-off for these calls is given here.

Legend:
[1] = target: T1, Death-associated protein kinase 3 (Homo sapiens, UniProt O43293); assay: Inhibition of DAPK3 at 10 uM
In short: (§1)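 Single-concentration screen of recombinant DAPK3 in the standard Z'-LYTE Ser/Thr 13 peptide reaction: peptide substrate and ATP in 50 mM HEPES pH 7.4, 10 mM MgCl2, 0.01% Brij-35, 0.5% DMSO. Percent inhibition of enzyme activity was read at the stated final compound concentration.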
Target sequence in this assay (O43293 whole entry, looked up): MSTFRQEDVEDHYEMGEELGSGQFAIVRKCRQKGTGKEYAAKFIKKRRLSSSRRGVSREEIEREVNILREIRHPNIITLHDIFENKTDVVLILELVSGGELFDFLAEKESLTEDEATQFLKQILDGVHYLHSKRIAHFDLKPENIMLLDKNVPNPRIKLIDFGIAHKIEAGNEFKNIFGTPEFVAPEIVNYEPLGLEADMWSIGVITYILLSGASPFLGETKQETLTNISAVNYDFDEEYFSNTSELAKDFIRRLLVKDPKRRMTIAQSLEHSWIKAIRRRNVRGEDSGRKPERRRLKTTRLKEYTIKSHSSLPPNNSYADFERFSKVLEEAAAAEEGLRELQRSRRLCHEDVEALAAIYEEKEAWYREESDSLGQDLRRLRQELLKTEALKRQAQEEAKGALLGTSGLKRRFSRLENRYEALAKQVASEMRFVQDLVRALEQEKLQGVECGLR

[2] = target: T1, Death-associated protein kinase 3; assay: Inhibition of DAPK3 at 1 uM; in short: as §1
Target sequence in this assay (O43293 whole entry, looked up): as above

[3] = target: Serine/threonine-protein kinase Chk1 (Homo sapiens) (UniProt O14757); assay: Inhibition of CHK1 at 10 uM
In short: (§2)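 Selectivity panel run with ProfilerPro kinase kits following the kit protocol. Activity against each kinase was reported as an IC50 range: below 1 μM, between 1 and 10 μM, or above 10 μM.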

[4] = target: Serine/threonine-protein kinase Sgk1 (Homo sapiens, UniProt O00141); assay: Inhibition of SGK1; in short: as §2
[5] = target: Protein kinase C beta type (Homo sapiens) (UniProt P05771); assay: Inhibition of PKCbeta2 at 10 uM
[6] = target: Death-associated protein kinase 1 (Homo sapiens, UniProt P53355); assay: Inhibition of DAPK1
In short: (§3)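 IC50 runs used the Z'-LYTE Ser/Thr 13 peptide format. Human recombinant DAPK1 was at 2.6 μg/mL final; DAPK3 was recombinant. Each kinase was incubated with 10 μM ATP and a range of inhibitor concentrations in 50 mM HEPES pH 7.4, 10 mM MgCl2, 0.01% Brij-35, 0.5% DMSO, with peptide substrate.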

[7] = target: Serine/threonine-protein kinase pim-2 (Homo sapiens) (UniProt Q9P1W9); assay: Inhibition of PIM2 at 10 uM
[8] = target: Tyrosine-protein kinase BTK (Homo sapiens) (UniProt Q06187); assay: Inhibition of BTK at 10 uM; in short: as §2
[9] = Inhibition of PKA at 10 uM
[10] = target: Mitogen-activated protein kinase kinase kinase kinase 4 (Homo sapiens) (UniProt O95819); assay: Inhibition of HGK at 10 uM
[11] = target: Tyrosine-protein kinase SYK (Homo sapiens) (UniProt P43405); assay: Inhibition of SYK at 10 uM
[12] = target: Ribosomal protein S6 kinase alpha-1 (Homo sapiens) (UniProt Q15418); assay: Inhibition of RSK1 at 10 uM; in short: as §2
[13] = target: T1, Death-associated protein kinase 3; assay: Inhibition of DAPK3; in short: as §3
Target sequence in this assay (O43293 whole entry): as the sequence (O43293 whole entry, looked up) above

[14] = target: Glycogen synthase kinase-3 beta (Homo sapiens) (UniProt P49841); assay: Inhibition of GSK3-beta at 10 uM
[15] = Inhibition of AMPK at 10 uM
[16] = target: Aurora kinase A (Homo sapiens) (UniProt O14965); assay: Inhibition of AurA at 10 uM
[17] = target: Tyrosine-protein kinase Lck (Homo sapiens) (UniProt P06239); assay: Inhibition of LCK at 10 uM; in short: as §2
[18] = target: Calcium/calmodulin-dependent protein kinase type IV (Homo sapiens) (UniProt Q16566); assay: Inhibition of CAMK4 at 10 uM; in short: as §2
[19] = Inhibition of p70S6K
In short: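 Selectivity panel of kinases run with a commercial profiling kit according to the kit protocol. Inhibition is reported only as IC50 bands: below 1 μM, 1–10 μM, or above 10 μM.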

[20] = target: Mitogen-activated protein kinase 1 (Homo sapiens, UniProt P28482); assay: Inhibition of Erk2; in short: as §2
[21] = target: Insulin-like growth factor 1 receptor (Homo sapiens) (UniProt P08069); assay: Inhibition of IGF1R at 10 uM
[22] = target: Insulin receptor (Homo sapiens) (UniProt P06213); assay: Inhibition of INSR at 10 uM
[23] = target: Dual specificity tyrosine-phosphorylation-regulated kinase 1A (Homo sapiens, UniProt Q13627); assay: Inhibition of […]; in short: as §2
[24] = target: Serine/threonine-protein kinase MARK1 (Homo sapiens) (UniProt Q9P0L2); assay: Inhibition of MARK1 at 10 uM
[25] = target: Mitogen-activated protein kinase 3 (Homo sapiens) (UniProt P27361); assay: Inhibition of Erk1 at 10 uM
Mitogen-activated protein kinase 3 (Homo sapiens), sequence (P27361 whole entry): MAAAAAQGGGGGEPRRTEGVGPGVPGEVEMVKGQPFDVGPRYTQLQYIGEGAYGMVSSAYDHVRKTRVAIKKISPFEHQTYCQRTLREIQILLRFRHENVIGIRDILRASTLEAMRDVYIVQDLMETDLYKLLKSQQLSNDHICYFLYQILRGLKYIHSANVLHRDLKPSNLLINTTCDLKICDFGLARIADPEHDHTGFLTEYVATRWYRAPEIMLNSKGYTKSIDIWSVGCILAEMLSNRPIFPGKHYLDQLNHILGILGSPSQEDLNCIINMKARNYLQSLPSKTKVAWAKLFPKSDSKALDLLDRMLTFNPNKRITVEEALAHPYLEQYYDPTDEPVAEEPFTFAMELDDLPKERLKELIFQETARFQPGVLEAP

[26] = target: Proto-oncogene tyrosine-protein kinase Src (Homo sapiens) (UniProt P12931); assay: Inhibition of SRC at 10 uM
[27] = target: Serine/threonine-protein kinase Chk2 (Homo sapiens) (UniProt O96017); assay: Inhibition of CHK2 at 10 uM; in short: as §2
Serine/threonine-protein kinase Chk2 (Homo sapiens), sequence (O96017 whole entry): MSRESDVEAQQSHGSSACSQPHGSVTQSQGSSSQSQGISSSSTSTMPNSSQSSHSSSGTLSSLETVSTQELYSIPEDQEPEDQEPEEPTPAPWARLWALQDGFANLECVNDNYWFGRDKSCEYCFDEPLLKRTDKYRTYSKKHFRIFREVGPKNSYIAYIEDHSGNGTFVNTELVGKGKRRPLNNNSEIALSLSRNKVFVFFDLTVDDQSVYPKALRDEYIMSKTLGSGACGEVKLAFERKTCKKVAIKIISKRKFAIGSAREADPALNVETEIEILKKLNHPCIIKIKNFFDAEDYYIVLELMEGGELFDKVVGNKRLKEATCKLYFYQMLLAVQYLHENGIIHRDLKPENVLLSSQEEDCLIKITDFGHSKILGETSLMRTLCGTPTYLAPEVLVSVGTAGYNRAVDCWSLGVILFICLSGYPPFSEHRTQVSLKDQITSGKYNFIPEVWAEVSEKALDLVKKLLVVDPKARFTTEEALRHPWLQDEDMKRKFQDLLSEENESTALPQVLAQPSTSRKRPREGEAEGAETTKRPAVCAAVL

[28] = target: Serine/threonine-protein kinase PAK 2 (Homo sapiens) (UniProt Q13177); assay: Inhibition of PAK2 at 10 uM
[29] = target: Rho-associated protein kinase 2 (Homo sapiens) (UniProt O75116); assay: Inhibition of ROCK2 at 10 uM
[30] = target: Protein kinase C zeta type (Homo sapiens) (UniProt Q05513); assay: Inhibition of PKCzeta at 10 uM
[31] = Inhibition of CAMK2 at 10 uM
[32] = target: Fibroblast growth factor receptor 1 (Homo sapiens, UniProt P11362); assay: Inhibition of FGFR1; in short: as §2
[33] = target: RAC-beta serine/threonine-protein kinase (Homo sapiens) (UniProt P31751); assay: Inhibition of AKT2 at 10 uM
[34] = target: MAP kinase-activated protein kinase 2 (Homo sapiens) (UniProt P49137); assay: Inhibition of MAPKAPK2 at 10 uM; in short: as §2
[35] = target: Tyrosine-protein kinase ABL1 (Homo sapiens) (UniProt P00519); assay: Inhibition of ABL at 10 uM
Tyrosine-protein kinase ABL1 (Homo sapiens), sequence (P00519 whole entry): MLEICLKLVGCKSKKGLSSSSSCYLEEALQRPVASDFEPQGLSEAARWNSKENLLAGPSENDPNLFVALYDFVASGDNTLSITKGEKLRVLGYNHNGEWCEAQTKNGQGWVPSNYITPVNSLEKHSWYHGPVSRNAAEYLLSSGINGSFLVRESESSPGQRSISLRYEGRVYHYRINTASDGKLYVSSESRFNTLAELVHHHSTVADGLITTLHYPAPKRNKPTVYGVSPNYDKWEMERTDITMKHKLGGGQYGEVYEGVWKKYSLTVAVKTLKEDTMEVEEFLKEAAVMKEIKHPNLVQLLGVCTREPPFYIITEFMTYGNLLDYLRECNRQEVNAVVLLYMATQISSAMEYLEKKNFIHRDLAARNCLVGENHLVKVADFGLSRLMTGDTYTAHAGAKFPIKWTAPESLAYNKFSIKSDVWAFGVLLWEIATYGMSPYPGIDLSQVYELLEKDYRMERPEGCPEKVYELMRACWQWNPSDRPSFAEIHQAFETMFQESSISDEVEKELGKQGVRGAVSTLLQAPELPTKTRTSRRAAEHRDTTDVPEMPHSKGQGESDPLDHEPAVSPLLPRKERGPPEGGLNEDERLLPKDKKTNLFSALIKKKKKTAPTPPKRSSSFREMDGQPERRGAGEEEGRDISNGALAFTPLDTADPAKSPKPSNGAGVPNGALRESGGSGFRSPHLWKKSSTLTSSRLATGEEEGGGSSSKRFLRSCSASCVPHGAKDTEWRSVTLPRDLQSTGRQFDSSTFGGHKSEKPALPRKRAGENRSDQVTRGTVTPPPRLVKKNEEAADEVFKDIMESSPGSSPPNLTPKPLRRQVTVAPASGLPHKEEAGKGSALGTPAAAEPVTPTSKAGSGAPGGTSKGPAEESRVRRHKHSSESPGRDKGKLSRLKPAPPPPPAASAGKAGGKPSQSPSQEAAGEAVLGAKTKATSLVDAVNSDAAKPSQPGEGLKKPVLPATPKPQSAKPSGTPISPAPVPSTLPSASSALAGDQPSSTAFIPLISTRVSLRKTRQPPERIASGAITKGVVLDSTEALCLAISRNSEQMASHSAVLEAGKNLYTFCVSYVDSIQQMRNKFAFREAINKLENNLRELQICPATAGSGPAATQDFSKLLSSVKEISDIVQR

[36] = target: RAF proto-oncogene serine/threonine-protein kinase (Homo sapiens) (UniProt P04049); assay: Inhibition of c-Raf at 10 uM
[37] = target: Serine/threonine-protein kinase D2 (Homo sapiens) (UniProt Q9BZL6); assay: Inhibition of PKD2 at 10 uM
[38] = target: MAP/microtubule affinity-regulating kinase 3 (Homo sapiens) (UniProt P27448); assay: Inhibition of c-TAK1 at 10 uM; in short: as §2
[39] = target: Casein kinase I isoform delta (Homo sapiens, UniProt P48730); assay: Inhibition of CK1delta; in short: as §2
[40] = target: Cyclin-dependent kinase 2 (Homo sapiens) (UniProt P24941); assay: Inhibition of CDK2 at 10 uM; in short: as §2
[41] = target: Serine/threonine-protein kinase 3 (Homo sapiens) (UniProt Q13188); assay: Inhibition of MST2 at 10 uM; in short: as §2
[42] = Inhibition of PKGalpha at 10 uM
[43] = target: Tyrosine-protein kinase Lyn (Homo sapiens) (UniProt P07948); assay: Inhibition of LYN at 10 uM; in short: as §2
[44] = target: Interleukin-1 receptor-associated kinase 4 (Homo sapiens) (UniProt Q9NWZ3); assay: Inhibition of IRAK4 at 10 uM; in short: as §2
Interleukin-1 receptor-associated kinase 4 (Homo sapiens), sequence (Q9NWZ3 whole entry): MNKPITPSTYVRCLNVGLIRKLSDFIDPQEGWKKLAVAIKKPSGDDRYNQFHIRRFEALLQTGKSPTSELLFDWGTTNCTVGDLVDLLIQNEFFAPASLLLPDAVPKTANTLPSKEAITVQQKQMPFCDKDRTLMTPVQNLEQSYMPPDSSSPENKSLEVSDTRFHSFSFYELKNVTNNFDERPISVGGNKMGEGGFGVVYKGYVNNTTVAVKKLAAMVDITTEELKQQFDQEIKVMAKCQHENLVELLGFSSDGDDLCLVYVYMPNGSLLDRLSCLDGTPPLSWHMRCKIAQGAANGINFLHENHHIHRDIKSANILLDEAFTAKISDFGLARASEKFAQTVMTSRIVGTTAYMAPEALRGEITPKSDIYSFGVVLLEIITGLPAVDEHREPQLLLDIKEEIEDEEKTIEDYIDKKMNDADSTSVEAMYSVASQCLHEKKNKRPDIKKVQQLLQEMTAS

[45] = target: Ribosomal protein S6 kinase alpha-5 (Homo sapiens) (UniProt O75582); assay: Inhibition of MSK1 at 10 uM; in short: as §2
[46] = target: Receptor-type tyrosine-protein kinase FLT3 (Homo sapiens) (UniProt P36888); assay: Inhibition of FLT3 at 10 uM
[47] = target: Hepatocyte growth factor receptor (Homo sapiens) (UniProt P08581); assay: Inhibition of MET at 10 uM; in short: as §2
Hepatocyte growth factor receptor (Homo sapiens), sequence (P08581 whole entry): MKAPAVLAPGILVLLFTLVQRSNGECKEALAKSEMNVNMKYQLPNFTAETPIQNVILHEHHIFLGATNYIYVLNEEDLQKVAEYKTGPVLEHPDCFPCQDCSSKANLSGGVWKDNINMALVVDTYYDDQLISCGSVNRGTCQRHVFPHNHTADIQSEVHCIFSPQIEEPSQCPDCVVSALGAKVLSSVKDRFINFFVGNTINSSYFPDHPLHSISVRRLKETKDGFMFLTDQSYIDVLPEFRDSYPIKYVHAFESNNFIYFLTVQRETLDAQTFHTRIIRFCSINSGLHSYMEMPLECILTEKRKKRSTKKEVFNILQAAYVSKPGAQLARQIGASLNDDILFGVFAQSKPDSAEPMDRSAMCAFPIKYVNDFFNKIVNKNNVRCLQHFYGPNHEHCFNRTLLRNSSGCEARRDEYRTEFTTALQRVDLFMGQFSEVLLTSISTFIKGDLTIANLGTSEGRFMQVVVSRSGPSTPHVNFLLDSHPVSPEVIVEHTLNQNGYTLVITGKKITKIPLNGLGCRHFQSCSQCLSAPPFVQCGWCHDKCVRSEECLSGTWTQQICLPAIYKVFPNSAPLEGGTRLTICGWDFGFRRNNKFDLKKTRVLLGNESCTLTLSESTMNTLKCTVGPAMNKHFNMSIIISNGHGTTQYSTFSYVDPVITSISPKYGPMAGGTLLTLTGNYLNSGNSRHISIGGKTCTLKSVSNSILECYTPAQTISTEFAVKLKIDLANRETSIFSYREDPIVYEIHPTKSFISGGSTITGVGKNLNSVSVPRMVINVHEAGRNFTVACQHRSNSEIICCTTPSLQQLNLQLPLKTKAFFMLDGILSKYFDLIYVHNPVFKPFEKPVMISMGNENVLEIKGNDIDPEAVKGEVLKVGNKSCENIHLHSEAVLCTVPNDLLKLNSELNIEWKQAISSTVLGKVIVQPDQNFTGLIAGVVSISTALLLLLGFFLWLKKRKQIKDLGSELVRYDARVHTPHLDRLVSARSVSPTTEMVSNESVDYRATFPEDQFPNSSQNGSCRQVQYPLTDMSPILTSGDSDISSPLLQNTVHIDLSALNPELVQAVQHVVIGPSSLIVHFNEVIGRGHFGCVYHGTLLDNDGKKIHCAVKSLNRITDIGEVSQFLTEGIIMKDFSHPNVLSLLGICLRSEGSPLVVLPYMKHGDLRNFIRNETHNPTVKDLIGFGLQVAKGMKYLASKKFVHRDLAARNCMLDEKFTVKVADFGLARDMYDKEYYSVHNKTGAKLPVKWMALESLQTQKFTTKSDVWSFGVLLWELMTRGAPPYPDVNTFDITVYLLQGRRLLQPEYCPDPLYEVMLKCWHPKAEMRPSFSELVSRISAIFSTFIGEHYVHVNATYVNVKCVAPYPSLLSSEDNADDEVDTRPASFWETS

[48] = target: Tyrosine-protein kinase Fyn (Homo sapiens) (UniProt P06241); assay: Inhibition of FYN at 10 uM; in short: as §2
[49] = target: RAC-alpha serine/threonine-protein kinase (Homo sapiens) (UniProt P31749); assay: Inhibition of AKT1 at 10 uM
[50] = target: Mitogen-activated protein kinase 14 (Homo sapiens) (UniProt Q16539); assay: Inhibition of p38alpha at 10 uM
[51] = target: Vascular endothelial growth factor receptor 2 (Homo sapiens, UniProt P35968); assay: Inhibition of KDR; in short: as §2
[52] = target: MAP kinase-activated protein kinase 5 (Homo sapiens) (UniProt Q8IW41); assay: Inhibition of PRAK at 10 uM; in short: as §2
MAP kinase-activated protein kinase 5 (Homo sapiens), sequence (Q8IW41 whole entry): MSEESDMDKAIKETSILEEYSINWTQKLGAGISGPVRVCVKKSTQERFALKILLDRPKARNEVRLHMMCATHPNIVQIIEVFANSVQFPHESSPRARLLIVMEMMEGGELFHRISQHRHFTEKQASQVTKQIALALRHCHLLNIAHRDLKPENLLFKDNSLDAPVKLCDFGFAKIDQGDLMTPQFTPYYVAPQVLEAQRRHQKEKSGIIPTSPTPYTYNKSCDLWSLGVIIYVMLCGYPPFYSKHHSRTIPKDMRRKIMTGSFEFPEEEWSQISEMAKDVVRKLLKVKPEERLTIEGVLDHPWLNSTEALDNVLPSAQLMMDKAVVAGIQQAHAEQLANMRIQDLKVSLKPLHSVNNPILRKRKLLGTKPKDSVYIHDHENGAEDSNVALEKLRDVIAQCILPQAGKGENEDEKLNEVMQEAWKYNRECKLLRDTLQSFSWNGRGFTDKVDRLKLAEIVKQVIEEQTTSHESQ

SMILES: O=C1OC(c2cccc(Cl)c2[N+](=O)[O-])=N/C1=C\c1cccnc1
- inhibition [1]: 58%
- inhibition [2]: 3%

- inhibition [3]: inactive
- IC50 [4]: > 10 µM
- inhibition [5]: inactive
- inhibition [7]: inactive
- inhibition [8]: inactive
- inhibition [9]: inactive
- inhibition [10]: inactive
- inhibition [11]: inactive
- inhibition [12]: inactive
- inhibition [14]: inactive
- inhibition [15]: inactive
- inhibition [16]: inactive
- inhibition [17]: inactive
- inhibition [18]: inactive
- IC50 [19]: < 10 µM
- IC50 [20]: > 10 µM
- inhibition [21]: inactive
- inhibition [22]: inactive
- IC50 [23]: > 10 µM
- inhibition [24]: inactive
- inhibition [25]: inactive
- inhibition [26]: inactive
- inhibition [27]: inactive
- inhibition [28]: inactive
- inhibition [29]: inactive
- inhibition [30]: inactive
- inhibition [31]: inactive
- IC50 [32]: > 10 µM
- inhibition [33]: inactive
- inhibition [34]: inactive
- inhibition [35]: inactive
- inhibition [36]: inactive
- inhibition [37]: inactive
- inhibition [38]: inactive
- IC50 [39]: > 10 µM
- inhibition [40]: inactive
- inhibition [41]: inactive
- inhibition [42]: inactive
- inhibition [43]: inactive
- inhibition [44]: inactive
- inhibition [45]: inactive
- inhibition [46]: inactive
- inhibition [47]: inactive
- inhibition [48]: inactive
- inhibition [49]: inactive
- inhibition [50]: inactive
- IC50 [51]: > 10 µM
- inhibition [52]: inactive
SMILES: O=C1OC(/C=C/c2ccccc2)=NC/1=C\c1cccnc1
- IC50 [6]: < 1 µM
- inhibition [1]: 58%
- IC50 [13]: < 1 µM
- inhibition [2]: 3%

SMILES: Cc1c(O)ccc2c(CN3CCN(C)CC3)cc(=O)oc12
- inhibition [1]: 54%
- inhibition [2]: 12%

SMILES: Cc1cccc2c(C(=O)O)cc(-c3ccncc3)nc12
- inhibition [1]: 72%
- inhibition [2]: 2%

SMILES: O=C1OC(C23CC4CC(CC(C4)C2)C3)=N/C1=C\c1cccnc1
- inhibition [1]: 58%
- inhibition [2]: 3%

SMILES: Cc1ccccc1C1=N/C(=C\c2cccnc2)C(=O)O1
- inhibition [1]: 58%
- inhibition [2]: 3%

SMILES: O=C1OC(c2ccccc2)=N/C1=C\c1cccnc1
- inhibition [1]: 84%
- inhibition [2]: 71%

SMILES: Cc1ccc2nc(-c3ccncc3)cc(C(=O)O)c2c1
- inhibition [1]: 58%
- inhibition [2]: 3%
